Experimental data published in PMC7668563 (International journal of molecular biology (Edmond, Okla.), 2020).
Like-named read-outs stand apart in the source and are kept apart here.

What was measured:
[1] = biological target: T1, apo-human transferrin (apo-hTf) (Homo sapiens, UniProt P02787); experiment: Far-UV circular dichroism titration of apo-hTf, secondary structure content
In short: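 Apo-hTf (4.0×10−7 mol L−1) in 2 mM Tris-HCl pH 7.4 was titrated with a 1.0×10−3 mol L−1 stock of test compound in Tris-HCl/2% DMSO, to final 0–2.4×10−6 mol L−1. Far-UV CD was recorded from 190–250 nm under nitrogen in a 1.0 cm cell: six scans at 100 nm/min. Baseline was buffer ± DMSO at room temperature. α-Helix was derived from MRE at 208 nm; β-sheet and random coil by the CD-RRG method.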

[2] = test system: human breast adenocarcinoma cell line, MCF-7; conditions: cited from earlier work
[3] = biological target: T1, apo-human transferrin (apo-hTf); experiment: UV-Vis absorbance titration of apo-hTf; assay type: binding
[4] = test system: human colorectal adenocarcinoma cell line, HT-29; conditions: cited from earlier work
[5] = biological target: T1, apo-human transferrin (apo-hTf); experiment: Fluorescence quenching of apo-hTf; assay type: binding; conditions: for biomolecular quenching rate constant kq: kq=Ksv/τ0; for Stern-Volmer quenching constant Ksv / number of binding sites n: pH 7.4; for quenching association constant Ka: pH 7.4, modified Stern-Volmer
In short: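 Intrinsic fluorescence of apo-hTf in Tris-HCl pH 7.4 was titrated with test compound (Tris-HCl/2% DMSO). Conditions: excitation 280 nm, emission 290–500 nm, slits 10/5 nm, 1.0 cm quartz cell, at 296, 303, 310 and 317 K, triplicate titrations. Intensities were corrected for inner filter effect using absorbances at excitation and emission wavelengths. Ksv came from Stern-Volmer plots of F0/F vs [Q]; kq = Ksv/τ0 (τ0 ~1.0×10−8); Ka and n came from the modified Stern-Volmer equation.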

[6] = biological target: T1, apo-human transferrin (apo-hTf); experiment: Fluorescence resonance energy transfer; assay type: binding
In short: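 Emission spectrum of 1.0×10−5 mol L−1 apo-hTf and absorption spectrum of 1.0×10−5 mol L−1 test compound were recorded in 20 mM Tris-HCl pH 7.4 at room temperature, 260–450 nm, and their spectral overlap determined. E was calculated from apo-hTf fluorescence without and with equimolar test compound. R0 and donor–acceptor distance r came from Förster equations.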

[7] = biological target: T1, apo-human transferrin (apo-hTf); experiment: Thermodynamic parameters of apo-hTf complex formation; assay type: binding
In short: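 Ksv values were obtained from apo-hTf fluorescence quenching at pH 7.4 at 296, 303, 310 and 317 K. ΔH°, ΔS° and ΔG° were derived from linear regression of ln(Ksv) vs 1/T (Van't Hoff equation).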

T1 sequence (P02787 20-698): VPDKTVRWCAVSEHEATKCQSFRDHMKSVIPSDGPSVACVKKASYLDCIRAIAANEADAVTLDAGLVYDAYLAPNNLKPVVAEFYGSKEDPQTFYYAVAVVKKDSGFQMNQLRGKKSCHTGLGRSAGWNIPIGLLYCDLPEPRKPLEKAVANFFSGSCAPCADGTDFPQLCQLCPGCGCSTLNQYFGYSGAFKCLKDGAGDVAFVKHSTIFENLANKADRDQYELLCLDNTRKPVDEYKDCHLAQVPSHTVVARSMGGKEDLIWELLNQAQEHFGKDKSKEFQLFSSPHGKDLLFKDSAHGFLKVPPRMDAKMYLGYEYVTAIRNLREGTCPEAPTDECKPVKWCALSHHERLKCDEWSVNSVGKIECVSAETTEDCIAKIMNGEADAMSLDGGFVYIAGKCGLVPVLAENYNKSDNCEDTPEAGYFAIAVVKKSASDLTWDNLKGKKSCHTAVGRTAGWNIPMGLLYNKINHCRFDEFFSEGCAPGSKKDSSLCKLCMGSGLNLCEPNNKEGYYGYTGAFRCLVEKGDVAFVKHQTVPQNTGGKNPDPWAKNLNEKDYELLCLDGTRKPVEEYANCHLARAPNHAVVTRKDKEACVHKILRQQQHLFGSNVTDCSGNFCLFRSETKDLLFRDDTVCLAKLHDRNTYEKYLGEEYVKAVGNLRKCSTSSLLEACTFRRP

N.N.[Cl][Pt][Cl] [(NH3)2Pt(II)Cl2, cis-diamminedichloroplatinum (II), reference compound]
other secondary structure content of apo-hTf ([1]; compound concentration 0.4 (M)): 19.1% | random coil content of apo-hTf ([1]; compound concentration 0.4 (M)): 33.9% | α-helix content of apo-hTf ([1]; compound concentration 0.4 (M)): 28.9% | β-sheet content of apo-hTf ([1]; compound concentration 0.4 (M)): 18.1% | other secondary structure content of apo-hTf ([1]; compound concentration 0.8 (M)): 19.2% | random coil content of apo-hTf ([1]; compound concentration 0.8 (M)): 33.9% | α-helix content of apo-hTf ([1]; compound concentration 0.8 (M)): 28.7% | β-sheet content of apo-hTf ([1]; compound concentration 0.8 (M)): 18.2% | other secondary structure content of apo-hTf ([1]; compound concentration 1.2 (M)): 19.2% | random coil content of apo-hTf ([1]; compound concentration 1.2 (M)): 34% | α-helix content of apo-hTf ([1]; compound concentration 1.2 (M)): 28.5% | β-sheet content of apo-hTf ([1]; compound concentration 1.2 (M)): 18.3% | other secondary structure content of apo-hTf ([1]; compound concentration 1.6 (M)): 19.3% | random coil content of apo-hTf ([1]; compound concentration 1.6 (M)): 34% | α-helix content of apo-hTf ([1]; compound concentration 1.6 (M)): 28.3% | β-sheet content of apo-hTf ([1]; compound concentration 1.6 (M)): 18.4% | other secondary structure content of apo-hTf ([1]; compound concentration 2 (M)): 19.3% | random coil content of apo-hTf ([1]; compound concentration 2 (M)): 34.1% | α-helix content of apo-hTf ([1]; compound concentration 2 (M)): 28.1% | β-sheet content of apo-hTf ([1]; compound concentration 2 (M)): 18.5% | other secondary structure content of apo-hTf ([1]; compound concentration 2.4 (M)): 19.3% | random coil content of apo-hTf ([1]; compound concentration 2.4 (M)): 34.1% | α-helix content of apo-hTf ([1]; compound concentration 2.4 (M)): 28% | β-sheet content of apo-hTf ([1]; compound concentration 2.4 (M)): 18.6% | IC50 ([2]; read-out: IC50 (±SD), MCF-7, ref 83): 2 µM | IC50 ([2]; read-out: IC50 (±SD), MCF-7, ref 84): 4.6 µM | Ka at 280 nm ([3]; absorbance at 280 nm): 740 M⁻¹ | Association constants, Ka, 280 nm ([3]; absorbance of apo-hTf at 280 nm, pH 7.4): 0.74 10^3 M^−1 | IC50 ([4]; read-out: IC50 (±SD), HT-29, ref 77): 66 µM | IC50 ([4]; read-out: IC50 (±SD), HT-29, ref 84): 23 µM | IC50 ([4]; read-out: IC50 (±SD), HT-29, ref 85): 76 µM | biomolecular quenching rate constant kq ([5]; 296 K): 1.35e+11 M⁻¹ s⁻¹ | Stern-Volmer quenching constant Ksv ([5]; 296 K): 1350 M⁻¹ | number of binding sites n ([5]; 296 K): 0.97 | quenching association constant Ka ([5]; 296 K): 1100 M⁻¹ | biomolecular quenching rate constant kq ([5]; 303 K): 1.1e+11 M⁻¹ s⁻¹ | Stern-Volmer quenching constant Ksv ([5]; 303 K): 1100 M⁻¹ | number of binding sites n ([5]; 303 K): 1.01 | quenching association constant Ka ([5]; 303 K): 1200 M⁻¹ | biomolecular quenching rate constant kq ([5]; 310 K): 9.8e+10 M⁻¹ s⁻¹ | Stern-Volmer quenching constant Ksv ([5]; 310 K): 980 M⁻¹ | number of binding sites n ([5]; 310 K): 1.04 | quenching association constant Ka ([5]; 310 K): 1400 M⁻¹ | biomolecular quenching rate constant kq ([5]; 317 K): 8.6e+10 M⁻¹ s⁻¹ | Stern-Volmer quenching constant Ksv ([5]; 317 K): 860 M⁻¹ | number of binding sites n ([5]; 317 K): 1.07 | quenching association constant Ka ([5]; 317 K): 1600 M⁻¹ | Förster critical energy transfer distance R0 ([6]; k^2=2/3, n=1.336, ØD=0.118): 7.4 nm | binding distance r (donor-acceptor) ([6]; k^2=2/3, n=1.336, ØD=0.118): 10.35 nm | efficiency of energy transfer E ([6]; room temperature, 1.0×10^−5 mol L^−1 each): 0.118 | ∆G° ([7]; 296 K): -4.226 kcal/mol | ∆G° ([7]; 303 K): -4.233 kcal/mol | ∆G° ([7]; 310 K): -4.242 kcal/mol | ∆G° ([7]; 317 K): -4.252 kcal/mol | ∆H° ([7]; pH 7.4, from Ksv at 296-317 K): -3.86 kcal/mol | ∆S° ([7]; pH 7.4, from Ksv at 296-317 K): 5.17 J/mol K
